How the values were obtained:
Rattus norvegicus [1] = experiment: In vivo inhibition of passive cutaneous anaphylaxis in rats when administered i.p.; format: functional; conditions: ip, read-out: ID50 (the source's name)
Procedure, shortened: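 Adult male Charles River rats (140-160 g, six per group) were sensitized intradermally at two sites with rat serum containing reaginic antibodies to chicken ovalbumin. After 48 h they were challenged iv with 10 mg/kg ovalbumin in 1% Evans blue. Compound was given ip 15 min before challenge. Bluing area was measured 30 min later, and percent inhibition was calculated. ID50 was read graphically from the dose-response curve.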

Rattus norvegicus [2] = experiment: In vivo inhibition of passive cutaneous anaphylaxis in rats when administered i.v.; format: functional; conditions: iv, read-out: ID50 (the source's name)
Procedure, shortened: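 Rats (adult male Charles River, 140-160 g, six per group) were sensitized intradermally at two sites with reaginic rat antiserum to chicken ovalbumin. After 48 h, compound at 30, 10 or 3 mg/kg iv was given simultaneously with the iv challenge of 10 mg/kg ovalbumin in 1% Evans blue. Dermal bluing area was measured at 30 min, and percent inhibition was calculated. ID50 was taken graphically from the dose-response curve.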

| SMILES | ED50 (Rattus norvegicus [1]) [mg/kg] | ED50 (Rattus norvegicus [2]) [mg/kg] |
| --- | --- | --- |
| CC1Sc2ccccc2-c2oc(C(=O)O)cc(=O)c21.NCCO (stereo not drawn) | 29 | 8.4 |
| CCCCc1ccc2c(c1)-c1nc(C(=O)O)cc(O)c1CS2.NCCO | 20 | 12 |
| O=c1c(CO)coc2c1CSc1ccccc1-2 | > 30 | > 30 |
| Cc1ccc2c(c1)-c1oc(C(=O)O)cc(=O)c1CS2.NCCO | > 30 | 19 |
| O=c1c(CO)coc2c1COc1ccccc1-2 | 23 |  |
| Cc1c(-c2nn[nH]n2)oc2c(c1=O)CS(=O)(=O)c1ccccc1-2 | 100 |  |
| CCC(C)c1ccc2c(c1)-c1oc(C(=O)O)cc(=O)c1CS2.NCCO (stereo not drawn) | > 30 | 25 |
| NCCO.O=C(O)c1cc(=O)c2c(o1)-c1cc(Cl)ccc1SC2 | > 100 | 28 |
| NCCO.O=C(O)c1cc(=O)c2c(o1)-c1ccccc1SC2 | > 100 | 25 |
| NCCO.O=C(O)c1cc(O)c2c(n1)-c1ccccc1SC2 | > 30 | 5.3 |
| NCCO.O=C(O)c1cc(=O)c2c(o1)-c1ccccc1S(=O)(=O)C2 | > 100 | > 30 |
| Cc1ccc(Cl)c2c1SCc1c(O)cc(C(=O)O)nc1-2.NCCO | > 30 | > 30 |
| CCC(C)c1ccc2c(c1)-c1nc(C(=O)O)cc(O)c1CS2.NCCO (stereo not drawn) | 27 | 8.2 |
| CCCCc1ccc2c(c1)-c1oc(C(=O)O)cc(=O)c1CS2.NCCO | > 30 | 19 |
| Cc1ccc2c(c1)-c1nc(C(=O)O)cc(O)c1CS2.NCCO | 34 | 6.9 |
| NCCO.O=C(O)c1cc(O)c2c(n1)-c1cc(Cl)ccc1SC2 | 33 | 3.3 |
| CCC(C)c1ccc2c(c1)-c1nc(C(=O)O)cc(O)c1CS2(=O)=O (stereo not drawn) | > 30 | > 30 |
| Cc1c(-c2nn[nH]n2)oc2c(c1=O)CSc1ccccc1-2 | > 30 |  |
| Cc1ccc(Cl)c2c1SCc1c-2oc(C(=O)O)cc1=O.NCCO | > 100 | 30 |
| O=C([O-])c1cc(=O)c2c(o1)-c1ccccc1OC2.[K+] |  | 12 |
| O=C([O-])c1cc(=O)c2c(OCC(O)COc3cccc4oc(C(=O)[O-])cc(=O)c34)cccc2o1.[Na+].[Na+] [CROMOLYN SODIUM] | 16.6 | 1 |

Reference: ChEMBL document CHEMBL1121367, “Synthesis and antiallergic properties of some 4H,5H-pyrano[3,2-c][1]benzopyran-4-one, 4H,5H-[1]benzothiopyrano[4,3-b]pyran-4-one, and 1,4-dihydro-5h-[1]benzothiopyrano[4,3-b]pyridin-4-one derivatives” (1980)
